# Measurements from paper PMC10288500 (ACS Bio & Med Chem Au, 2023).
# pEC50: −log10 of the molar value.
# Assays:
# TNF = conditions: read-out: EC50, inhibition of NF-κB; cited from earlier work
# [1] = Solubility by dynamic light scattering; assay type: physicochemical
# TNFR1 = molecular target: T1, TNFR1 (Homo sapiens, UniProt P19438); assay: IκB degradation assay; assay type: cell-based; conditions: HEK293 cells, 0.01 to 500 nM
# T1 sequence (P19438 30-455): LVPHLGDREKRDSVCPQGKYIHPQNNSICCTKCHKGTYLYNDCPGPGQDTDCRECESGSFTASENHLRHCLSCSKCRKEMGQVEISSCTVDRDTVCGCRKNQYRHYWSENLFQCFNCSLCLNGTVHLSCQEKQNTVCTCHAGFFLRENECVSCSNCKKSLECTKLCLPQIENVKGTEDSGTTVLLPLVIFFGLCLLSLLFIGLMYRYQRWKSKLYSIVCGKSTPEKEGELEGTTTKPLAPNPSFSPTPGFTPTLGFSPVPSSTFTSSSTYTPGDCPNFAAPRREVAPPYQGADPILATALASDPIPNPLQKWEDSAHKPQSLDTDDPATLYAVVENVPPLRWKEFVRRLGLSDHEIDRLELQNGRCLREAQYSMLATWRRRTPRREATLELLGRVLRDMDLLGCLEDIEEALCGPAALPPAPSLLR
# In short: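 HEK293 seeded at 0.4 million/mL in six-well plates overnight, then given compound 0.01–500 nM or DMSO for 2 h, then TNF 10 ng/mL for 30 min. Lysis in native buffer with protease inhibitor, 30 min on ice; BCA. 80 μg protein run on SDS–PAGE, immunoblotted for IκBα and β-actin. Bands quantified by densitometry (n = 3).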
# [2] = tested on: IL-1α-induced NF-κB activation; assay: IL-1α-induced NF-κB activation assay; assay type: cell-based; conditions: HEK293 cells, IL-1α 10 ng/mL, 0.01 to 500 nM, 24 h
# In short: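 HEK293 cells were transfected with NF-κB firefly/Renilla luciferase reporters and replated next day at 7500 cells/well in phenol red–free DMEM. Compound 0.01–500 nM or DMSO was incubated with or without IL-1α 10 ng/mL for 24 h at 37 °C. Sequential firefly and Renilla luminescence read with Dual-Glo reagents. Means ± SD of three experiments.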
# TNFR2 = molecular target: T2, TNFR2 (Homo sapiens, UniProt P20333); assay: RelB transcription factor activity assay; assay type: cell-based; conditions: HUVEC cells, 250 nM, densitometry
# T2 sequence (P20333 23-461): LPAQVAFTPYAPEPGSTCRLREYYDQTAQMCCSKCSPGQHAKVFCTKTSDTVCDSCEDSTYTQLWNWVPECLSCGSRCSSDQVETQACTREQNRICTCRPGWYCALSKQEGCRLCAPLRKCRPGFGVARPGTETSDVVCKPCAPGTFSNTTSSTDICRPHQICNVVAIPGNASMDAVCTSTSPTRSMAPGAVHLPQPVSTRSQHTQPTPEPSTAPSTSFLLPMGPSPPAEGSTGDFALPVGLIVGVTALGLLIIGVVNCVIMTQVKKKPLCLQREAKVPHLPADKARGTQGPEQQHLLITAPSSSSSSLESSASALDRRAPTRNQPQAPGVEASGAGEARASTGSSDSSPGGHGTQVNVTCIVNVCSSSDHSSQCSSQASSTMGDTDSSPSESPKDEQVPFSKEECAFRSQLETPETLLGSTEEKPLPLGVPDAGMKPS
# In short: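 HUVEC grown on gelatin-coated dishes in EGM-2 with 2% FBS, plated 1 million/well overnight, then transfected with 0.5 μg membrane TNF plasmid. After 6 h, medium replaced and compound (250 nM) added overnight. Lysates in native buffer, BCA, SDS–PAGE, immunoblotted for RelB; bands quantified by densitometry.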
# HEK293 cells = assay: MTT cytotoxicity assay; assay type: cell-based; conditions: 0.0001 nM–10 μM, 24 h
# In short: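 HEK293 plated at 7500 cells/well and grown 24 h at 37 °C, 5% CO2. Exposed to compound 0.0001 nM–10 μM for 24 h at 37 °C. Viability read by MTT on a multimode plate reader.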
# TRADD = assay: TRADD-induced NF-κB activation assay; assay type: cell-based; conditions: HEK293 cells overexpressing TRADD, 0.01 to 500 nM, without TNF
# In short: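 HEK293 (0.8 million/well, six-well) transfected with 1 μg NF-κB firefly reporter, 0.1 μg Renilla reporter, 1 μg TRADD plasmid and 0.4 μg empty vector (2.5 μg total); controls received empty vector instead of TRADD. Replated at 7500 cells/well after 3 h. Compound 0.01–500 nM or DMSO added 5 h later. Dual luciferase read 24 h post-treatment. Means ± SD, three experiments.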
aggregation by DLS at 200 μM [1],extent of inhibition of TNF-induced IκB degradation (TNFR1),effect on membrane TNF-TNFR2-induced activation of RelB (TNFR2),Compound,pEC50 (TNF),effect on IL-1α-induced NF-κB activation [2],cytotoxicity (MTT) (HEK293 cells),effect on TRADD-induced NF-κB activation (TRADD)
–,–,–,Cc1ccc(C)c(Cn2c(C(O)c3ccncc3)nc3ccc(-c4cnn(C)c4)cc32)c1 (stereo not shown) [UCB-9260],6.60,–,–,–
aggregation,partially inhibited,minimal effect,COc1cc(C(=O)NS(=O)(=O)c2ccccc2C)ccc1Cc1cn(C)c2ccc(NC(=O)OC3CCCC3)cc12 [zafirlukast],–,failed to mitigate,No appreciable cytotoxicity,little effect
